Experimental data as given in ChEMBL document CHEMBL5357066, “Development of Novel Membrane Disrupting Lipoguanidine Compounds Sensitizing Gram-Negative Bacteria to Antibiotics” (ACS Med Chem Lett, 2024).
In brackets after ≈: the same amount, converted by molar mass.

Legend:
[1] = system: Pseudomonas aeruginosa; experiment: Synergistic antibacterial activity against Pseudomonas aeruginosa PAO1 assessed as fold change in rifampicin MIC at <=0.25 times MIC incubated for overnight by microbroth dilution checkerboard assay relative to rifampicin alone; format: functional
How it was run: (§1)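 Checkerboard microdilution in Tryptic Soy Broth, run like the MIC assay. Overnight TSB cultures were back-diluted to OD 0.01 and added 1:1 to the combined two-fold series of both agents, then incubated overnight at 37 °C. Growth/no-growth was called at <0.1 OD600. MICs alone were read on the same plates. FIC index came from the most synergistic well; three independent repeats, mean ± SD.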

[2] = system: Enterococcus faecalis; experiment: Antibacterial activity against vancomycin resistant Enterococcus faecalis NCTC 12201 assessed as bacterial growth inhibition incubated for overnight by microbroth dilution method; format: functional
How it was run: (§2)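 Microbroth dilution in Tryptic Soy Broth. DMSO stocks were diluted in TSB as 2-fold series. Overnight TSB cultures were back-diluted to OD 0.01 and mixed 1:1 with compound. Incubation was overnight at 37 °C. MIC is the lowest concentration with no visible growth (<0.1 OD600). DMSO at equivalent concentrations was checked.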

[3] = system: Staphylococcus aureus; experiment: Antibacterial activity against methicillin resistant Staphylococcus aureus NCTC 13616 assessed as bacterial growth inhibition incubated for overnight by microbroth dilution method; format: functional; how it was run: as §2
[4] = system: Acinetobacter baumannii; experiment: Synergistic antibacterial activity against Acinetobacter baumannii ATCC 17978 assessed as fold change in rifampicin MIC at <=0.25 times MIC incubated for overnight by microbroth dilution checkerboard assay relative to rifampicin alone; format: functional
How it was run: (§3)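 Checkerboard microdilution under MIC conditions (TSB, overnight, 37 °C). Two-fold series of each agent were combined on one plate before bacteria were added, and single-agent MICs were measured on the same plate. FIC = sum of combination MIC/alone MIC for each agent, taken from the most synergistic well. Three independent repeats, mean ± SD. ≤0.5 was taken as strong synergy and 0.5–<1 as weak.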

[5] = system: Klebsiella pneumoniae; experiment: Antibacterial activity against ESBL Klebsiella pneumoniae NCTC 13368 assessed as bacterial growth inhibition incubated for overnight by microbroth dilution method
[6] = system: Klebsiella pneumoniae; experiment: Synergistic antibacterial activity against Klebsiella pneumoniae NCTC 13368 assessed as rifampicin MIC at <=0.25 times MIC incubated for overnight by microbroth dilution checkerboard assay; format: functional; how it was run: as §3
[7] = system: Pseudomonas aeruginosa; experiment: Synergistic antibacterial activity against Pseudomonas aeruginosa NCTC 13437 assessed as rifampicin MIC at <=0.25 times MIC incubated for overnight by microbroth dilution checkerboard assay; format: functional; how it was run: as §1
[8] = system: Escherichia coli; experiment: Antibacterial activity against Escherichia coli NCTC 12923 assessed as bacterial growth inhibition incubated for overnight by microbroth dilution method; format: functional
How it was run: (§4)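 Broth microdilution in Tryptic Soy Broth. DMSO stocks were diluted in TSB as 2-fold series. Overnight TSB cultures were back-diluted to OD 0.01 and mixed 1:1 with compound. Incubation was overnight at 37 °C. MIC was the lowest concentration without visible growth (<0.1 OD600). DMSO vehicle was checked at equivalent concentrations.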

[9] = system: Escherichia coli; experiment: Synergistic antibacterial activity against Escherichia coli NCTC 12923 assessed as rifampicin MIC at <=0.25 times MIC incubated for overnight by microbroth dilution checkerboard assay; format: functional; how it was run: as §3
[10] = system: Klebsiella pneumoniae; experiment: Synergistic antibacterial activity against Klebsiella pneumoniae NCTC 13368 assessed as fold change in rifampicin MIC at <=0.25 times MIC incubated for overnight by microbroth dilution checkerboard assay relative to rifampicin alone; format: functional
How it was run: (§5)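 Checkerboard run under the MIC conditions (TSB, overnight, 37 °C). Antibiotic and lipoguanidine 2-fold series were combined on one plate before bacteria were added. Growth/no-growth was scored as for the MIC (<0.1 OD600). Single-agent MICs were measured on the same plates. Three independent repeats were done.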

[11] = system: Enterococcus faecium; experiment: Antibacterial activity against vancomycin resistant Enterococcus faecium NCTC 12204 assessed as bacterial growth inhibition incubated for overnight by microbroth dilution method; format: functional; how it was run: as §2
[12] = system: Acinetobacter baumannii; experiment: Antibacterial activity against Acinetobacter baumannii AYE assessed as bacterial growth inhibition incubated for overnight by microbroth dilution method; format: functional; how it was run: as §4
[13] = system: Escherichia coli; experiment: Synergistic antibacterial activity against Escherichia coli NCTC 12923 assessed as fold change in rifampicin MIC at <=0.25 times MIC incubated for overnight by microbroth dilution checkerboard assay relative to rifampicin alone; format: functional; how it was run: as §3
[14] = system: Klebsiella pneumoniae; experiment: Synergistic antibacterial activity against […] Klebsiella pneumoniae M6 assessed as rifampicin MIC at <=0.25 times MIC incubated for overnight by microbroth dilution checkerboard assay; format: functional; how it was run: as §5
[15] = system: Staphylococcus aureus; experiment: Antibacterial activity against methicillin resistant Staphylococcus aureus USA 300 assessed as bacterial growth inhibition incubated for overnight by microbroth dilution method; format: functional; how it was run: as §2
[16] = system: Acinetobacter baumannii; experiment: Antibacterial activity against Acinetobacter baumannii ATCC 17978 assessed as bacterial growth inhibition incubated for overnight by microbroth dilution method; format: functional; how it was run: as §4
[17] = system: Pseudomonas aeruginosa; experiment: Synergistic antibacterial activity against Pseudomonas aeruginosa NCTC 13437 assessed as fold change in rifampicin MIC at <=0.25 times MIC incubated for overnight by microbroth dilution checkerboard assay relative to rifampicin alone; format: functional; how it was run: as §1
[18] = system: Enterococcus faecalis; experiment: Antibacterial activity against vancomycin sensitive Enterococcus faecalis NCTC 775 assessed as bacterial growth inhibition incubated for overnight by microbroth dilution method
[19] = system: Pseudomonas aeruginosa; experiment: Antibacterial activity against Pseudomonas aeruginosa PAO1 assessed as bacterial growth inhibition incubated for overnight by microbroth dilution method; format: functional; how it was run: as §4
[20] = system: Klebsiella pneumoniae; experiment: Antibacterial activity against Klebsiella pneumoniae M6 assessed as bacterial growth inhibition incubated for overnight by microbroth dilution method
[21] = system: Acinetobacter baumannii; experiment: Synergistic antibacterial activity against Acinetobacter baumannii AYE assessed as rifampicin MIC at <=0.25 times MIC incubated for overnight by microbroth dilution checkerboard assay; format: functional; how it was run: as §3
[22] = system: Staphylococcus aureus; experiment: Antibacterial activity against methicillin sensitive Staphylococcus aureus 1199B assessed as bacterial growth inhibition incubated for overnight by microbroth dilution method; format: functional; how it was run: as §2
[23] = system: Acinetobacter baumannii; experiment: Synergistic antibacterial activity against Acinetobacter baumannii ATCC 17978 assessed as rifampicin MIC at <=0.25 times MIC incubated for overnight by microbroth dilution checkerboard assay; format: functional; how it was run: as §3
[24] = system: Staphylococcus aureus; experiment: Antibacterial activity against methicillin sensitive Staphylococcus aureus ATCC 9144 assessed as bacterial growth inhibition incubated for overnight by microbroth dilution method; format: functional; how it was run: as §2
[25] = system: Acinetobacter baumannii; experiment: Synergistic antibacterial activity against Acinetobacter baumannii AYE assessed as fold change in rifampicin MIC at <=0.25 times MIC incubated for overnight by microbroth dilution checkerboard assay relative to rifampicin alone; format: functional; how it was run: as §3
[26] = system: Pseudomonas aeruginosa; experiment: Synergistic antibacterial activity against Pseudomonas aeruginosa PAO1 assessed as rifampicin MIC at <=0.25 times MIC incubated for overnight by microbroth dilution checkerboard assay; format: functional; how it was run: as §1
[27] = system: Pseudomonas aeruginosa; experiment: Antibacterial activity against Pseudomonas aeruginosa NCTC 13437 assessed as bacterial growth inhibition incubated for overnight by microbroth dilution method; format: functional; how it was run: as §4
[28] = system: Acinetobacter baumannii; experiment: Synergistic antibacterial activity against Acinetobacter baumannii ATCC 17978 assessed as bacterial growth inhibition incubated for overnight in presence of PBMN by microbroth dilution method relative to control; format: functional
How it was run: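 Adapted broth microdilution in TSB. The test compound was in a 2-fold dilution series, with PMBN added at a fixed 30 µg/mL. Bacteria at OD 0.02 were added, and plates were incubated overnight at 37 °C. Growth/no growth was read as for the MIC (<0.1 OD600).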

## CCCCCCCCCCNC(=N)NCCCCN
[1]
  fold change (FC): >=4
[2]
  MIC: > 128 µg/mL
[3]
  MIC: 32 µg/mL (≈ 118 µM)
[4]
  fold change (FC): >=4
[5]
  MIC: > 128 µg/mL
[6]
  MIC: 0.25 µg/mL
[7]
  MIC: ≤ 0.125 µg/mL
[8]
  MIC: 128 µg/mL (≈ 473 µM)
[9]
  MIC: ≤ 0.125 µg/mL
[10]
  fold change (FC): >=4
[11]
  MIC: > 128 µg/mL
[12]
  MIC: > 128 µg/mL
[13]
  fold change (FC): >=4
[14]
  MIC: ≤ 0.125 µg/mL
[15]
  MIC: 32 µg/mL (≈ 118 µM)
[16]
  MIC: > 128 µg/mL
[17]
  fold change (FC): >=4
[18]
  MIC: 128 µg/mL (≈ 473 µM)
[19]
  MIC: > 128 µg/mL
[20]
  MIC: > 128 µg/mL
[21]
  MIC: ≤ 0.125 µg/mL
[22]
  MIC: 32 µg/mL (≈ 118 µM)
[23]
  MIC: ≤ 0.125 µg/mL
[24]
  MIC: 16 µg/mL (≈ 59.2 µM)
[25]
  fold change (FC): >=4
[26]
  MIC: ≤ 0.125 µg/mL
[27]
  MIC: > 128 µg/mL
[28]
  inhibition (INH): <20%
